Results on 41 molecules are retold here after ChEMBL document CHEMBL3085648, “Enhancement of kinase selectivity in a potent class of arylamide FMS inhibitors” (Bioorg Med Chem Lett, 2013).

Data set [1] is described as follows: Metabolic stability in rat liver microsomes assessed as compound remaining after 10 mins. The data set is classed as ADME. The conditions noted are these: read-out: Stability. The method, boiled down: (§1)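 Compound was incubated with human, mouse or rat liver microsomal preparations. Stability is the percent of compound remaining after 10 min.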
The test system of the next data set is Mus musculus. Briefly: Inhibition of CSF-1-induced c-fos gene expression in mouse spleen at 40 mg/kg, po after 6 hrs. The data set is classed as functional. The method, boiled down: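 In the mouse pharmacodynamic model, compound was given orally. Spleen c-fos mRNA induced by an iv injection of CSF-1 was measured 6 or 8 h after dosing.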
Data set [2] can be described thus: Metabolic stability in mouse liver microsomes assessed as compound remaining after 10 mins. The data set is classed as ADME, Microsome. The conditions noted are these: for remaining at 10 min: liver microsomes, read-out: Stability. The essentials:
as §1
A general note: Liver microsomes are vesicles of endoplasmic reticulum, rich in cytochrome P450 enzymes.

The nature of data set [3]: Metabolic stability in human liver microsomes assessed as compound remaining after 10 mins. Type of data set: ADME. The conditions noted are these: liver microsomes, read-out: Stability. The method, boiled down: as §1
Data set [4] concerns the target T1, Macrophage colony-stimulating factor 1 receptor (Mus musculus, UniProt P09581).
T1 sequence (P09581 whole entry): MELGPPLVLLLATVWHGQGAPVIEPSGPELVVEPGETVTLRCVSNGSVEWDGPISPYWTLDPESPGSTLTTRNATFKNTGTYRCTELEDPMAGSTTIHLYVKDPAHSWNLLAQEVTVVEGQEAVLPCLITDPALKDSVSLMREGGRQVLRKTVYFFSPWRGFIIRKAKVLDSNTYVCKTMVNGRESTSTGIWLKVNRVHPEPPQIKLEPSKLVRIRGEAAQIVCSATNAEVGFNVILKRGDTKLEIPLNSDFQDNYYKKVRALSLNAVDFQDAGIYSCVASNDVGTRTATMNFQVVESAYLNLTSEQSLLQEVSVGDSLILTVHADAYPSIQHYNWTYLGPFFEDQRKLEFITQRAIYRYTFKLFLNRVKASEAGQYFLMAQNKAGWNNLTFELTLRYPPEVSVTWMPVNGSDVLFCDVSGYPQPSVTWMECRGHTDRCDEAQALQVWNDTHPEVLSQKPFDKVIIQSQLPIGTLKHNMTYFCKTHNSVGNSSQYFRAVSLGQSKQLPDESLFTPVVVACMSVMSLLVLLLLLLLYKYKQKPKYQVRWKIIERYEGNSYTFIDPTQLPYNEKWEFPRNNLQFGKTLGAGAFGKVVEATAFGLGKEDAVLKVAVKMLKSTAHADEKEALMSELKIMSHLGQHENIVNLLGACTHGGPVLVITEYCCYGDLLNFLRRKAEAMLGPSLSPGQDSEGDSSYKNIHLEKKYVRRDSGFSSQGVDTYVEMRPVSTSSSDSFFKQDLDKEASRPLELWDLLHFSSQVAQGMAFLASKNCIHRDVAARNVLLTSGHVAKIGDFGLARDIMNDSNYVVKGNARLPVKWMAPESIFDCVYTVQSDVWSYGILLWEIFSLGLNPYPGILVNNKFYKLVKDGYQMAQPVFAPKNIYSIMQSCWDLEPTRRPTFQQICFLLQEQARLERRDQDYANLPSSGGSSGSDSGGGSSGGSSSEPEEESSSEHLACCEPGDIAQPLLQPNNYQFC
As to the kind of experiment: Inhibition of FMS in mouse BMDM cells. The data set is classed as cell-based.

Data set [5] concerns the target Mast/stem cell growth factor receptor Kit (Homo sapiens, UniProt P10721). Briefly: Inhibition of KIT (unknown origin).
Another data set deals with Mo7e. Briefly: Selectivity ratio of IC50 for KIT in human Mo7e cells to IC50 for FMS in mouse BMDM cells. Type of data set: cell-based. The method, boiled down:
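Cellular selectivity was calculated as Mo7e IC50 divided by BMDM IC50. Mo7e IC50 came from SCF-dependent proliferation of Mo7e leukemia cells. BMDM IC50 came from proliferation of murine bone marrow-derived macrophages.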

Bounds are passed on as bounds.

Sequence of Mast/stem cell growth factor receptor Kit (P10721 whole entry): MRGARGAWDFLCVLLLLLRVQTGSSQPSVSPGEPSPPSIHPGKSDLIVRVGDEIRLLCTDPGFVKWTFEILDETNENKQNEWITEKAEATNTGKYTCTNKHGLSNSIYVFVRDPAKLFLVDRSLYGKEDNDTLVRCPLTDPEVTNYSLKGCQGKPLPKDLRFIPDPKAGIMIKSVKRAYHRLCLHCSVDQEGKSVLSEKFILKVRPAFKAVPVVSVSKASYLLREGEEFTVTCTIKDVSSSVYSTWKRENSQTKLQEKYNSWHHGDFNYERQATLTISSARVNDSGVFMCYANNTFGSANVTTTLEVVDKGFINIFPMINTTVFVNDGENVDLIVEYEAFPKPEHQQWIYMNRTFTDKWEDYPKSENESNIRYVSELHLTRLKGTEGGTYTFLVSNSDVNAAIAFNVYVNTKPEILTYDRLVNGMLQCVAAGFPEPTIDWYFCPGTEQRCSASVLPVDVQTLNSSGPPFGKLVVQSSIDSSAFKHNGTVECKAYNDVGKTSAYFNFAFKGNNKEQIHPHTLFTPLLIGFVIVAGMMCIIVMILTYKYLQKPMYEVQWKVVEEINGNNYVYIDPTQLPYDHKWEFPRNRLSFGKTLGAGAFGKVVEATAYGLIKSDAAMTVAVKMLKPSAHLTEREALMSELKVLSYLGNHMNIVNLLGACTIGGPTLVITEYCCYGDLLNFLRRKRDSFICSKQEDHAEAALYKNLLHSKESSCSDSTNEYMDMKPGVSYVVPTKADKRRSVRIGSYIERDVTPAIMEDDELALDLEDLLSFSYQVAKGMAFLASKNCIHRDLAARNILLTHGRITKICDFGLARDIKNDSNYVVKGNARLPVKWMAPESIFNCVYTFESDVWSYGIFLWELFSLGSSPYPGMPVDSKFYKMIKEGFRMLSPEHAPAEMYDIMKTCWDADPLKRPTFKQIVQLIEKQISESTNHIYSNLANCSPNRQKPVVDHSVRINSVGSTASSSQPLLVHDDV

Take `CN1CCN(C(C)(C)c2ccc(NC(=O)c3ncc(C#N)[nH]3)c(C3=CCC(C)(C)CC3)c2)CC1`: the remaining at 10 min in data set [1] turned out to be 16%; in data set [2] it was 110%; in data set [3], 103%. Moreover, the inhibition in vivo (commonly the drop in the measured response relative to a control, in per cent) at 40 mg/kg in the data set with Mus musculus was 0%.
In the case of `N#Cc1cnc(C(=O)Nc2ccc(CCS(=O)(=O)NN)cc2C2=CCCCC2)[nH]1`, in data set [4], inhibition was half-maximal at 23 nM (IC50).
Take `CC(C)(O)Cc1ccc(NC(=O)c2nc(C#N)c[nH]2)c(C2=CCCCC2)c1`: the remaining at 10 min in data set [1] stood at 47%; in data set [2] it was 61%; in data set [3], 66%. For the same molecule, in data set [4], inhibition was half-maximal at 32 nM (IC50).
As for `COCCNC(C)(C)c1ccc(NC(=O)c2nc(C#N)c[nH]2)c(C2=CCC(C)(C)CC2)c1`, the remaining at 10 min in data set [1] is 78%; in data set [2], 50%; in data set [3], 79%. Besides, it took 42 nM to reach half-maximal inhibition in data set [5] (IC50).
Turning to `CC1(C)CC=C(c2cc(CC(=O)NCCCO)ccc2NC(=O)c2ncc(C#N)[nH]2)CC1`, in data set [4], the IC50 (in general, the point on the concentration scale where inhibition reaches its midpoint) was more than 100 nM.
In the case of `CC1(C)CC=C(c2cc(C(C)(C)OCCN3CCOCC3)ccc2NC(=O)c2nc(C#N)c[nH]2)CC1`, the figures for the remaining at 10 min in data set [1], in data set [2] and in data set [3] were 44%, 93% and 38%, respectively. In data set [5], this molecule came in with an IC50 of 57 nM.
`CC1(C)CC=C(c2cc(C(N)=O)ccc2NC(=O)c2nc(C#N)c[nH]2)CC1` displayed an IC50 in data set [4] of 32 nM.
With `CC1(C)CC=C(c2cc(C(C)(C)NCCS(C)(=O)=O)ccc2NC(=O)c2nc(C#N)c[nH]2)CC1`, the results for the remaining at 10 min in data set [1], in data set [2] and in data set [3] were 28%, 62% and 93%, respectively.
Turning to `CC1(C)CC=C(c2cc(CCS(N)(=O)=O)ccc2NC(=O)c2nc(C#N)c[nH]2)CC1`, the values for the remaining at 10 min in data set [1] and in data set [3] were 5% and 109%, respectively. Moreover, in data set [4], the IC50 was 86 nM.
In data set [4], `N#Cc1c[nH]c(C(=O)Nc2ccc(C(N)=O)cc2C2=CCCCC2)n1` displayed an IC50 of 34 nM.
As for `CCN1CCN(C(C)(C)c2ccc(NC(=O)c3nc(C#N)c[nH]3)c(C3=CCC(C)(C)CC3)c2)CC1`, the remaining at 10 min came to 32% in data set [1], 84% in data set [2] and 108% in data set [3]. In data set [5], this molecule had an IC50 of 50 nM.
For the molecule `CC1(C)CC=C(c2cc(S(C)(=O)=O)ccc2NC(=O)c2nc(C#N)c[nH]2)CC1`, inhibition in data set [4] was half-maximal at 59 nM (IC50).
Molecule `N#Cc1c[nH]c(C(=O)Nc2ccc(CCS(N)(=O)=O)cc2C2=CCCCC2)n1` gave an IC50 in data set [4] of 54 nM.
Same read-out and setting: the same measure for `CC1(C)CC=C(c2cc(CCS(=O)(=O)NN)ccc2NC(=O)c2nc(C#N)c[nH]2)CC1`: 21 nM.
As for `CC1(C)CC=C(c2cc(CN3CCN(CCO)CC3)ccc2NC(=O)c2nc(C#N)c[nH]2)CC1`, the remaining at 10 min in data set [1] amounted to 2%; in data set [2] it was 79%; in data set [3], 101%.
`CC1(C)CC=C(c2cc(C(C)(C)CO)ccc2NC(=O)c2nc(C#N)c[nH]2)CC1`: half-maximal inhibition in data set [4] (IC50) required 33 nM.
In the case of `CN(C)CC(=O)N1CCC(c2ccc(NC(=O)c3nc(C#N)c[nH]3)c(C3=CCCCC3)c2)CC1`, in data set [1], the remaining at 10 min was determined as 77%. In the data set on Mo7e, the Ratio IC50 amounted to 15.
In turn, `CC1(C)CC=C(c2cc(S(N)(=O)=O)ccc2NC(=O)c2nc(C#N)c[nH]2)CC1` gave an IC50 in data set [4] of more than 150 nM.
In data set [4], `CC1(C)CC=C(c2cc(CCO)ccc2NC(=O)c2ncc(C#N)[nH]2)CC1` had an IC50 of 18 nM. Further, the remaining at 10 min in data set [2] amounted to 41%; in data set [3], 74%.
For the molecule `CN(C)C(=O)c1ccc(NC(=O)c2nc(C#N)c[nH]2)c(C2=CCC(C)(C)CC2)c1`, in data set [4], the IC50 turned out to be 130 nM. This lies in the sub-micromolar range.
For the molecule `N#Cc1cnc(C(=O)Nc2ccc(CCN3CCOCC3)cc2C2=CCCCC2)[nH]1`, the IC50 in data set [4] amounted to 1.8 nM. Moreover, the figures for the remaining at 10 min in data set [2] and in data set [3] were 2% and 46%, respectively.
Regarding `CC1(C)CC=C(c2cc(C(C)(C)NCCO)ccc2NC(=O)c2nc(C#N)c[nH]2)CC1`, in the data set with Mo7e, the Ratio IC50 worked out at 32. Moreover, the IC50 in data set [4] amounted to 7.8 nM.
On to `COCCN(C)C(C)(C)c1ccc(NC(=O)c2nc(C#N)c[nH]2)c(C2=CCC(C)(C)CC2)c1`, for which the remaining at 10 min in data set [1] worked out at 13%; in data set [3], 11%.
`N#Cc1cnc(C(=O)Nc2ccc(CN3CCOCC3)cc2C2=CCCCC2)[nH]1` showed an IC50 in data set [4] of 20 nM. Further, the remaining at 10 min in data set [2] was found to be 5%; in data set [3], 71%.
Take `N#Cc1c[nH]c(C(=O)Nc2ccc(CCC(=O)O)cc2C2=CCCCC2)n1`: the remaining at 10 min in data set [1] was found to be 19%; in data set [3], 83%.
As for `COCCN1CCN(C(C)(C)c2ccc(NC(=O)c3nc(C#N)c[nH]3)c(C3=CCC(C)(C)CC3)c2)CC1`, the remaining at 10 min in data set [1] turned out to be 40%; in data set [2], 73%; in data set [3] it was 72%. In data set [5], this molecule registered an IC50 of 210 nM.
With `CC1(C)CC=C(c2cc(C(=O)O)ccc2NC(=O)c2nc(C#N)c[nH]2)CC1`, in data set [4], the IC50 was more than 300 nM.
`CN(CCS(C)(=O)=O)C(C)(C)c1ccc(NC(=O)c2nc(C#N)c[nH]2)c(C2=CCC(C)(C)CC2)c1`: the IC50 in data set [4] is 21 nM.
Consider `CN(C)CCOC(C)(C)c1ccc(NC(=O)c2ncc(C#N)[nH]2)c(C2=CCC(C)(C)CC2)c1`, for which the remaining at 10 min in data set [1] was determined as 39%; in data set [3], 104%.
Take `CC1(C)CC=C(c2cc(CCN3CCOCC3)ccc2NC(=O)c2ncc(C#N)[nH]2)CC1`: the remaining at 10 min in data set [2] is 49%; in data set [3], 66%.
`N#Cc1c[nH]c(C(=O)Nc2ccc(S(=O)(=O)N3CCOCC3)cc2C2=CCCCC2)n1`: the IC50 in data set [4] stood at 210 nM.
The same measure, in the same setting: the same measure for `N#Cc1cnc(C(=O)Nc2ccc(Cc3nnn[nH]3)cc2C2=CCCCC2)[nH]1`: more than 300 nM; for `CC1(C)CC=C(c2cc(Cc3nnn[nH]3)ccc2NC(=O)c2ncc(C#N)[nH]2)CC1`: more than 100 nM.
Turning to `N#Cc1cnc(C(=O)Nc2ccc(CCO)cc2C2=CCCCC2)[nH]1`, the remaining at 10 min in data set [1] worked out at 3%; in data set [2], 3%; in data set [3], 7%. Besides, the IC50 in data set [4] stood at 40 nM.
Consider `CC1(C)CC=C(c2cc(C(C)(C)OCCN3CCCC3)ccc2NC(=O)c2nc(C#N)c[nH]2)CC1`, for which half-maximal inhibition in data set [5] (IC50) was put at 25 nM.
As to `CC1(C)CC=C(c2cc(C(C)(C)O)ccc2NC(=O)c2nc(C#N)c[nH]2)CC1`, the remaining at 10 min in data set [1] was 96%; in data set [3] it was 110%. Further, 25 nM corresponded to half-maximal inhibition in data set [4] (IC50). Also, in data set [2] (microsomes, 10 min), the Stability is 124%.
In data set [4], `CC1(C)CC=C(c2cc(C(C)(C)N3CCOCC3)ccc2NC(=O)c2nc(C#N)c[nH]2)CC1` yielded an IC50 of 17 nM.
On to `CC(O)c1ccc(NC(=O)c2ncc(C#N)[nH]2)c(C2=CCC(C)(C)CC2)c1` (stereo not given), for which the IC50 in data set [4] was more than 150 nM.
The same measure, in the same setting: the figure for `CC1(C)CC=C(c2cc(-c3nnn[nH]3)ccc2NC(=O)c2ncc(C#N)[nH]2)CC1` is more than 300 nM.
On the same count and under the same terms, the same measure for `N#Cc1cnc(C(=O)Nc2ccc(S(N)(=O)=O)cc2C2=CCCCC2)[nH]1`: more than 150 nM.
For `N#Cc1c[nH]c(C(=O)Nc2ccc(CCS(=O)(=O)N3CCOCC3)cc2C2=CCCCC2)n1`, the remaining at 10 min in data set [1] is 4%; in data set [2], 93%; in data set [3], 118%.
